# High-throughput results as filed in PubChem.
# Many of the other results were omitted from the sample, so hits are more common in it than they were.
# A1 apoptosis 2: blocks A1, raising caspase activity; MEF A1-2A-BIM cells, caspase-Glo luminescence, 3 h; percent of clofoctol response, DMSO zero; caspase activation, % (no concentration beside the values); 24,000 tested, under 10 active; AID 2465; in the data active = caspase activation above about 5.9%
#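 system = A1-2A-BIM-expressing MEF cells | quantity = 2500 MEF cells/well | dosing = 50 nL compound per well, pinned | schedule = overnight cell settling, then 3 h compound exposure, 37 °C | signal = luminescence from DEVD-luciferin Caspase-Glo reagent, 1:1 in 50 mM HEPES, 1 h RT | read-out = Caspase-3/7 activation, seen as rise in luminescence signal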
# INS-1E rescue: INS-1E beta cell protection from cytokine death; AID 488910; 0.1% of 20,000 active; protection from cytokine-induced ATP loss, % at 10 µM; INS-1E cytokine-induced death, ATP luminescence, 48 h; normalised: neutral wells 0, positive control 100;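 active = mean replicate protection from cytokine-induced ATP loss at least 50% and at least 75% of replicates each reaching 50%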
#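 Test system: INS-1E rat cells | Quantity: 8000 cells per well | Medium: Phenol-red-free RPMI with 5% fetal bovine serum | Reagent: Cytokine cocktail of IFN-γ, TNF-α and IL-1β | Doses: One compound concentration, pin transfer | Timing: 48 h co-treatment, 10 min post-lysis read | Technique: Luminescent ATP assay (CellTiter-Glo)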
# T cruzi HTS: intracellular Trypanosoma cruzi inhibition | intracellular Trypanosoma cruzi in host cells, plate reader | activity score (inhibition), % at 5.01 µM | 4.9% of 22,000 active | AID 651903; in the data active = activity score above about 55%;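 note: parasites and compound incubated about four days before reading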
# Numbers stand for hits; 0 = inactive; - = no result shown.
SMILES,A1 apoptosis 2,INS-1E rescue,T cruzi HTS
Cc1ccc(S(=O)(=O)Nc2ccc3c(c2)C(=O)N([C@@H](C)CO)C[C@@H](C)[C@@H](CN(C)Cc2ccc(C(F)(F)F)cc2)OCCCC[C@H](C)O3)cc1,0,-,-
COC(=O)c1ccc(/C=N/NC(=O)c2cccc(C(=O)NO)c2)cc1,0,0,0
Cc1noc(C)c1S(=O)(=O)Nc1ccc2c(c1)C(=O)N([C@@H](C)CO)C[C@@H](C)[C@H](CN(C)Cc1ccc3c(c1)OCO3)O2,-,0,0
CC1(C)COC(CCC/C=N/NC(=O)CCCCCCC(=O)O)OC1,-,0,0
COc1ccc(CN(C)C[C@H]2Oc3ccc(NC(=O)C4CCCCC4)cc3CC(=O)N([C@H](C)CO)C[C@H]2C)cc1,0,0,0
COc1ccc(S(=O)(=O)Nc2ccc3c(c2)CC(=O)N([C@H](C)CO)C[C@H](C)[C@H](CN(C)Cc2ccc(C(=O)Nc4ccccc4N)cc2)O3)cc1,0,53.0,59.2
C[C@@H]1CN([C@H](C)CO)C(=O)c2cccc(NC(=O)c3ccncc3)c2O[C@H]1CN(C)CC1CCCCC1,0,0,84.4
C[C@H](CO)N1C[C@H](C)[C@@H](CN(C)Cc2ccc3c(c2)OCO3)Oc2c(NS(=O)(=O)c3ccc(Cl)cc3)cccc2C1=O,0,0,57.7
COc1ccc(NC(=O)N(C)C[C@H]2OCCCC[C@@H](C)Oc3ccc(NC(=O)Nc4ccc(C(F)(F)F)cc4)cc3C(=O)N([C@H](C)CO)C[C@@H]2C)cc1,0,0,57
C[C@@H]1CCCCO[C@H](CN(C)C(=O)Nc2ccc(C(F)(F)F)cc2)[C@H](C)CN([C@@H](C)CO)C(=O)c2cc(NC(=O)Nc3ccc4c(c3)OCO4)ccc2O1,0,-,-
CC(=O)N1Cc2ccccc2C[C@@]2(N=C(c3ccc(OCCCO)cc3)O[C@H]2c2ccccc2)C1=O,0,-,-
COc1ccc(NC(=O)Nc2cccc3c2O[C@H](CN(C)Cc2ccncc2)[C@H](C)CN([C@@H](C)CO)C3=O)cc1,0,0,0
C[C@@H]1CN([C@H](C)CO)C(=O)Cc2cc(NS(=O)(=O)c3ccccc3)ccc2O[C@H]1CN(C)Cc1ccc(C(F)(F)F)cc1,0,0,0
C[C@@H]1CN([C@H](C)CO)C(=O)Cc2cc(NS(=O)(=O)c3ccc(Cl)cc3)ccc2O[C@H]1CN(C)Cc1ccc2c(c1)OCO2,0,0,64
COCCCNC(=O)[C@@]1(C)c2ccccc2C(=O)N(Cc2cc(C(F)(F)F)cc(C(F)(F)F)c2)[C@H]1c1ccc(CO)cc1,0,-,-
COc1ccc(S(=O)(=O)N(C)C[C@@H]2Oc3c(NC(=O)Nc4ccc(C(F)(F)F)cc4)cccc3C(=O)N([C@H](C)CO)C[C@@H]2C)cc1,-,0,74
C[C@H]1CN([C@@H](C)CO)C(=O)Cc2cc(NC(=O)Nc3ccc(C(F)(F)F)cc3)ccc2O[C@H]1CN(C)S(=O)(=O)c1cccs1,0,0,0
O=S(=O)(N[C@@H]1CCCN(Cc2ccc(OCCO)cc2)C1)c1ccc(Cl)cc1,0,-,-
C[C@@H]1CN([C@@H](C)CO)C(=O)c2cc(NC(=O)Nc3ccc(C(F)(F)F)cc3)ccc2O[C@H]1CN(C)S(=O)(=O)c1cccs1,0,0,71
Cc1ccc(S(=O)(=O)N(C)C[C@H]2Oc3ccc(NC(=O)Nc4ccc(C(F)(F)F)cc4)cc3CC(=O)N([C@H](C)CO)C[C@H]2C)cc1,0,0,64.0
Cc1ccsc1/C=N/NC(=O)CCCCCCC(=O)O,0,0,0
CC1(C)COC(CCC/C=N/NC(=O)c2ccc(C(=O)NO)cc2)OC1,0,0,0
O=C(CCCCCCC(=O)Nc1ccccc1O)N/N=C/c1ccc([N+](=O)[O-])c(O)c1,0,0,0
O=C(CCCCCC(=O)Nc1ccccc1O)N/N=C/c1ccccc1C(=O)O,0,0,0
COc1ccc(S(=O)(=O)N(C)C[C@@H]2Oc3ccc(NS(=O)(=O)c4ccccc4)cc3CC(=O)N([C@H](C)CO)C[C@H]2C)cc1,0,0,0
SMILES,A1 apoptosis 2,INS-1E rescue,T cruzi HTS
COC(=O)CCCCCCC(=O)N/N=C/c1cccc(Oc2ccccc2)c1,-,0,0
C[C@@H]1CN([C@H](C)CO)C(=O)c2cccc(NC(=O)c3ccncc3)c2O[C@H]1CN(C)Cc1ccc(C(=O)Nc2ccccc2N)cc1,0,0,0
C[C@H]1CN([C@@H](C)CO)C(=O)Cc2cc(NS(=O)(=O)c3ccccc3)ccc2O[C@@H]1CN(C)S(=O)(=O)c1ccc(Cl)cc1,0,0,0
C[C@@H]1CN([C@H](C)CO)C(=O)Cc2cc(NS(=O)(=O)c3cccs3)ccc2O[C@@H]1CN(C)S(=O)(=O)c1ccc(F)cc1,-,0,60
COC(=O)CCCCCCC(=O)N/N=C/c1ccc([N+](=O)[O-])s1,0,0,81
Cc1ccc(S(=O)(=O)Nc2ccc3c(c2)CC(=O)N([C@@H](C)CO)C[C@H](C)[C@@H](CN(C)S(=O)(=O)c2cccs2)O3)cc1,0,0,0
C[C@H](CO)N1C[C@H](C)[C@H](CN(C)Cc2ccc(Oc3ccccc3)cc2)Oc2c(NC(=O)c3ccncc3)cccc2C1=O,0,0,59.5
C[C@H]1CN([C@@H](C)CO)C(=O)c2cc(NC(=O)Cc3cn(C)c4ccccc34)ccc2O[C@H]1CN(C)Cc1ccc(C(F)(F)F)cc1,0,-,43
C[C@@H]1CN([C@@H](C)CO)C(=O)c2cccc(NC(=O)Nc3ccc4c(c3)OCO4)c2O[C@H]1CN(C)Cc1ccc(Oc2ccccc2)cc1,0,0,70
C[C@@H]1CN([C@@H](C)CO)C(=O)c2cc(NC(=O)Nc3ccc4c(c3)OCO4)ccc2O[C@H]1CN(C)Cc1ccc(C(=O)Nc2ccccc2N)cc1,0,0,0
O=C(N/N=C/c1ccc(C(F)(F)F)cc1)c1ccccn1,0,0,0
C[C@@H]1CN([C@@H](C)CO)C(=O)c2cccc(NC(=O)c3ccncc3)c2O[C@H]1CN(C)Cc1ccc(C(=O)O)cc1,0,0,0
O=C1O[C@H](c2ccccc2)[C@H](c2ccccc2)N2[C@H]1[C@@H](C(=O)N1CCN(c3ncccn3)CC1)[C@]1(C(=O)Nc3ccc(C#CCCO)cc31)[C@H]2c1ccccc1OCCO,0,-,-
C[C@H]1CN([C@@H](C)CO)C(=O)c2cccc(NC(=O)c3ccc(-c4nccs4)cc3)c2O[C@@H]1CN(C)Cc1ccc(-c2ccccc2)cc1,0,0,70
C[C@H]1CN([C@@H](C)CO)C(=O)c2cccc(NC(=O)Nc3ccc4c(c3)OCO4)c2O[C@H]1CN(C)Cc1ccc(C(=O)Nc2ccccc2N)cc1,-,0,66
C[C@@H]1CN([C@H](C)CO)C(=O)Cc2cc(NC(=O)Nc3ccc(F)cc3)ccc2O[C@H]1CN(C)Cc1ccc(Cl)c(Cl)c1,0,0,62
C[C@@H]1CN([C@H](C)CO)C(=O)c2cccc(NC(=O)c3ccc(-c4nccs4)cc3)c2O[C@@H]1CN(C)Cc1ccc(-c2ccccc2)cc1,0,0,0
C[C@@H]1CN([C@@H](C)CO)C(=O)c2cc(NS(=O)(=O)c3ccccc3)ccc2O[C@@H]1CN(C)Cc1ccc(C(F)(F)F)cc1,-,0,0
C[C@@H]1CN([C@H](C)CO)C(=O)c2cccc(NC(=O)c3nc4ccccc4s3)c2O[C@H]1CN(C)Cc1ccc(C(=O)Nc2ccccc2N)cc1,-,0,79
COc1ccc(S(=O)(=O)N(C)C[C@@H]2Oc3c(NC(=O)Nc4ccc(C(F)(F)F)cc4)cccc3C(=O)N([C@@H](C)CO)C[C@@H]2C)cc1,0,0,61
